Results reported in ChEMBL document CHEMBL1154046, “Synthesis of some urea and thiourea derivatives of 3-phenyl/ethyl-2-thioxo-2,3-dihydrothiazolo[4,5-d]pyrimidine and their antagonistic effects on haloperidol-induced catalepsy and oxidative stress in mice” (2009).

Assays:
Format in all cases: functional
Conditions in all cases: route intraperitoneal, in the assay text read “ip” for “po”
[1] = test system: Mus musculus; test: Inhibition of haloperidol-induced catalepsy in Swiss albino mouse assessed as time elapsed until release of forepaw from bar at 100 mg/kg, […] 30 min prior to haloperidol challenge measured after 120 mins by bar test
How it was run: (§1)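 Adult male pathogen-free Swiss albino mice (18–25 g), n = 5 per group, each used once. Compounds at 100 mg/kg i.p. were given as a suspension in 0.5% gum acacia 30 min before haloperidol 5 mg/kg i.p. Forepaws were placed on a horizontal bar 9 cm high, and descent time was recorded every 30 min for 3 h. Testing ran at 23 ± 1 °C under 20 lux. Values are mean ± S.E.M.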

[2] = test system: Mus musculus; test: Inhibition of haloperidol-induced catalepsy in Swiss albino mouse assessed as time elapsed until release of forepaw from bar at 100 mg/kg, […] 30 min prior to haloperidol challenge measured after 180 mins by bar test; how it was run: as §1
[3] = test system: Mus musculus; test: Inhibition of haloperidol-induced catalepsy in Swiss albino mouse assessed as time elapsed until release of forepaw from bar at 100 mg/kg, […] 30 min prior to haloperidol challenge measured after 30 mins by bar test; how it was run: as §1
[4] = test system: Mus musculus; test: Inhibition of haloperidol-induced catalepsy in Swiss albino mouse at 100 mg/kg, […] 30 min prior to haloperidol challenge by bar test relative to haloperidol control
How it was run: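 Mice received compound at 100 mg/kg i.p. (in 0.5% gum acacia) 30 min before haloperidol 5 mg/kg i.p., n = 5. The bar test was run every 30 min over 3 h, and descent times were summed as CDT [3 h]. Haloperidol CDT minus vehicle CDT was set as 100% catalepsy, and % inhibition was calculated against it.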

[5] = test system: Mus musculus; test: Inhibition of haloperidol-induced catalepsy in Swiss albino mouse assessed as time elapsed until release of forepaw from bar at 100 mg/kg, […] 30 min prior to haloperidol challenge measured after 90 mins by bar test; how it was run: as §1
[6] = test system: Mus musculus; test: Inhibition of haloperidol-induced catalepsy in Swiss albino mouse assessed as time elapsed until release of forepaw from bar at 100 mg/kg, […] 30 min prior to haloperidol challenge measured after 60 mins by bar test; how it was run: as §1
[7] = test system: Mus musculus; test: Inhibition of haloperidol-induced catalepsy in Swiss albino mouse assessed as time elapsed until release of forepaw from bar at 100 mg/kg, […] 30 min prior to haloperidol challenge measured after 150 mins by bar test; how it was run: as §1

| Structure (SMILES) | catalepsy descent time [1] | Catalepsy duration (time to release forepaw from bar) [2] | descent time [3] | inhibition (INH) [4] | catalepsy descent time [5] | Catalepsy time (forepaw descent time) [6] | Time to forepaw release from bar [7] |
| --- | --- | --- | --- | --- | --- | --- | --- |
| O=C(Nc1ccc(Cl)cc1)Nc1ncnc2c1sc(=S)n2-c1ccccc1 | 3.42 min | 4.03 min | 1.27 min | 65.3% | 2.32 min | 2.95 min | 3.43 min |
| CCn1c(=S)sc2c(NC(=S)Nc3ccc(OC)cc3)ncnc21 | 1.9 min | 2.23 min | 0.433 min | 32.3% | 1.53 min | 0.717 min | 2.1 min |
| COc1ccc(NC(=S)Nc2ncnc3c2sc(=S)n3-c2ccccc2)cc1 | 2.63 min | 2.22 min | 1.17 min | 43.1% | 1.72 min | 1.1 min | 2.87 min |
| O=C(Nc1ccccc1)Nc1ncnc2c1sc(=S)n2-c1ccccc1 | 2.23 min | 3.25 min | 0.75 min | 49.5% | 1.63 min | 2.13 min | 3.33 min |
| O=C(CCCN1CCC(O)(c2ccc(Cl)cc2)CC1)c1ccc(F)cc1 [HALOPERIDOL] | 5 min | 5 min | 3.05 min | – | 4.55 min | 3.73 min | 5 min |
| CCn1c(=S)sc2c(NC(=O)Nc3ccccc3Cl)ncnc21 | 2.62 min | 3.15 min | 2.12 min | 58.4% | 2.18 min | 2.3 min | 3.27 min |
| S=C(Nc1ccc(Cl)cc1)Nc1ncnc2c1sc(=S)n2-c1ccccc1 | 2.8 min | 4.47 min | 0.967 min | 62.6% | 2.55 min | 2.45 min | 3.48 min |
| CCn1c(=S)sc2c(NC(=O)Nc3ccccc3[N+](=O)[O-])ncnc21 | 3.3 min | 3.8 min | 1.7 min | 70.9% | 3.48 min | 2.8 min | 3.75 min |
| CCn1c(=S)sc2c(NC(=S)Nc3ccccc3)ncnc21 | 2.33 min | 2.85 min | 1.22 min | 50.1% | 2.32 min | 1.92 min | 2.87 min |
| N[C@@H](Cc1ccc(O)c(O)c1)C(=O)O [LEVODOPA] | 1.47 min | 1.8 min | 0.317 min | 25.1% | 1.43 min | 0.633 min | 1.42 min |
| O=C(Nc1ccccc1[N+](=O)[O-])Nc1ncnc2c1sc(=S)n2-c1ccccc1 | 2.25 min | 2.95 min | 0.917 min | 44.8% | 2.02 min | 1.05 min | 2.93 min |
| O=C(Nc1ccccc1Cl)Nc1ncnc2c1sc(=S)n2-c1ccccc1 | 2.78 min | 2.9 min | 1.27 min | 53% | 2.4 min | 1.97 min | 2.92 min |
| S=C(Nc1ccccc1Cl)Nc1ncnc2c1sc(=S)n2-c1ccccc1 | 2.63 min | 3.97 min | 1.07 min | 62.6% | 3.08 min | 1.93 min | 4.02 min |
| O=[N+]([O-])c1ccc(NC(=S)Nc2ncnc3c2sc(=S)n3-c2ccccc2)cc1 | 2.45 min | 2.65 min | 0.967 min | 47.5% | 2.18 min | 1.88 min | 2.68 min |
| CCn1c(=S)sc2c(NC(=O)Nc3ccc([N+](=O)[O-])cc3)ncnc21 | 3.53 min | 3.85 min | 1.67 min | 68.1% | 3.23 min | 2.33 min | 3.5 min |
| CCn1c(=S)sc2c(NC(=O)Nc3ccc(Cl)cc3)ncnc21 | 2.53 min | 4.12 min | 1.07 min | 64.1% | 2.72 min | 2.88 min | 3.77 min |
| S=C(Nc1ccccc1)Nc1ncnc2c1sc(=S)n2-c1ccccc1 | 3.2 min | 3.62 min | 1.1 min | 51% | 1.25 min | 0.967 min | 3.6 min |
| O=C(Nc1ccc([N+](=O)[O-])cc1)Nc1ncnc2c1sc(=S)n2-c1ccccc1 | 2.08 min | 3.93 min | 0.883 min | 49.7% | 1.98 min | 1.32 min | 3.18 min |
| Fc1ccccc1NC(=S)Nc1ncnc2c1sc(=S)n2-c1ccccc1 | 2.67 min | 4.28 min | 1.3 min | 58.8% | 2.37 min | 1.65 min | 3.47 min |
| COc1ccc(NC(=O)Nc2ncnc3c2sc(=S)n3-c2ccccc2)cc1 | 2.25 min | 2.15 min | 0.95 min | 39% | 1.67 min | 1.53 min | 2.08 min |
| Fc1ccc(NC(=S)Nc2ncnc3c2sc(=S)n3-c2ccccc2)cc1 | 3.25 min | 3.33 min | 1.25 min | 61.3% | 2.75 min | 2.15 min | 3.63 min |
| CCn1c(=S)sc2c(NC(=O)Nc3ccccc3)ncnc21 | 2.4 min | 3.32 min | 0.817 min | 47.8% | 2.12 min | 2.03 min | 2.22 min |
| O=C(Nc1ccccc1F)Nc1ncnc2c1sc(=S)n2-c1ccccc1 | 2.35 min | 2.63 min | 1.38 min | 51.2% | 2.77 min | 2.1 min | 2.53 min |
| CCn1c(=S)sc2c(NC(=O)Nc3ccc(OC)cc3)ncnc21 | 2.02 min | 2.38 min | 1.28 min | 43.3% | 1.9 min | 1.85 min | 2.3 min |
| CCn1c(=S)sc2c(NC(=O)Nc3ccccc3F)ncnc21 | 2.88 min | 2.95 min | 1.12 min | 53.4% | 2.3 min | 1.98 min | 3.1 min |
| O=[N+]([O-])c1ccccc1NC(=S)Nc1ncnc2c1sc(=S)n2-c1ccccc1 | 1.55 min | 3.87 min | 0.7 min | 45.4% | 1.15 min | 1.15 min | 3.9 min |
| O=C(Nc1ccc(F)cc1)Nc1ncnc2c1sc(=S)n2-c1ccccc1 | 2.63 min | 3.8 min | 1.42 min | 52.9% | 1.92 min | 1.9 min | 2.55 min |
| CCn1c(=S)sc2c(NC(=O)Nc3ccc(F)cc3)ncnc21 | 3.07 min | 3.95 min | 1.1 min | 55.1% | 1.88 min | 1.65 min | 3.12 min |
